From ChEMBL document CHEMBL1800018, “Discovery of a series of imidazo[4,5-b]pyridines with dual activity at angiotensin II type 1 receptor and peroxisome proliferator-activated receptor-γ” (J Med Chem, 2011)
pEC50, pIC50: −log10 of the molar value. Active and inactive are the calls of the source. The calls are words filed in the database; no cut-off is given here.

What was measured:
Rattus norvegicus [1] = test: Antidiabetic activity in ZDF rat assessed as body weight gain at 100 mg/kg, po QD for 40 days measured on day 32 (reference value: 133+/-9 g); format: functional, organism-based; design: dose 100 mg/kg
Rattus norvegicus [2] = test: Antidiabetic activity in ZDF rat assessed as blood glucose level at 100 mg/kg, po QD for 40 days (reference value: 771+/-60 mg/dL); format: functional
Rattus norvegicus [3] = test: Antidiabetic activity in ZDF rat assessed as body weight gain at 100 mg/kg, po QD for 40 days (reference value: 133+/-9 g); format: functional
How it was run: (§1)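 Male ZDF rats, starting at about 6 weeks old, were dosed orally once daily for 40 days in 1.5% CMC/0.2% Tween 20 suspension, n = 8/group. Body weight was followed over the study. Gain was calculated per animal from day 0 to day 40 and compared with vehicle and pioglitazone (3 mg/kg) groups. Data are mean ± SEM.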

[4] = molecular target: T1, Peroxisome proliferator-activated receptor gamma (Homo sapiens, UniProt P37231); test: Partial agonist activity at human PPARgamma-LBD/Gal4 DNA binding domain by transactivation assay
T1 sequence (P37231 whole entry): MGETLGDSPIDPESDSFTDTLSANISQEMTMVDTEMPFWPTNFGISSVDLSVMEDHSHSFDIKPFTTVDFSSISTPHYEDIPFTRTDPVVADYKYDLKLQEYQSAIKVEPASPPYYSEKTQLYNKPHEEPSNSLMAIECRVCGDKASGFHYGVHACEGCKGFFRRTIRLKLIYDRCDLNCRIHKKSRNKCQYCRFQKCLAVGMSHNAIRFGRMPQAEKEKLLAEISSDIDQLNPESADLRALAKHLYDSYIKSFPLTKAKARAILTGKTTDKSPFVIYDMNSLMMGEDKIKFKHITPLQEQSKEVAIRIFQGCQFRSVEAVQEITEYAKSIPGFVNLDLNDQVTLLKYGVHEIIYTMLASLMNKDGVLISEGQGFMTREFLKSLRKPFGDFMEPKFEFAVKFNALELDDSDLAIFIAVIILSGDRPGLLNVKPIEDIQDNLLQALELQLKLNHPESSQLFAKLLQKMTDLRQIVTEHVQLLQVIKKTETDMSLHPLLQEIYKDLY

Rattus norvegicus [5] = test: Antidiabetic activity in ZDF rat assessed as adiponectin level at 100 mg/kg, po QD for 40 days (reference value: 11.9+/-1.5 ug/ml); format: functional
Rattus norvegicus [6] = test: Antidiabetic activity in ZDF rat assessed as triglyceride level at 100 mg/kg, po QD for 40 days (reference value: 618+/-52 mg/dL); format: functional
[7] = molecular target: T2, Type-1 angiotensin II receptor (Homo sapiens, UniProt P30556); test: Displacement of [125I]Tyr4-Sar1,Ile8-Angiotensin II from human Angiotensin 1 receptor after 60 mins by scintillation counting
T2 sequence (P30556 whole entry): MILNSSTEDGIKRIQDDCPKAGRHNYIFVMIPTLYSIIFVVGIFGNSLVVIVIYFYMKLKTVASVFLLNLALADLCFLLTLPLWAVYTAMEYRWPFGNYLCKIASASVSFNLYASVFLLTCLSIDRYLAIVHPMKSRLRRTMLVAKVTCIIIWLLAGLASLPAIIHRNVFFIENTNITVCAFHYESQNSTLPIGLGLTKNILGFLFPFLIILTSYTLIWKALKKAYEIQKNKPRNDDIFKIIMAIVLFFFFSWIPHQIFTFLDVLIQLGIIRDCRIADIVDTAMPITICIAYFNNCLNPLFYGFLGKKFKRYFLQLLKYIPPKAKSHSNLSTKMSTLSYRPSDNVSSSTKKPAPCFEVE

Rattus norvegicus [8] = test: Antidiabetic activity in ZDF rat assessed as blood glucose level at 3 mg/kg, po QD for 40 days (reference value: 771+/-60 mg/dL); format: functional
Rattus norvegicus [9] = test: Antidiabetic activity in ZDF rat assessed as triglyceride level at 3 mg/kg, po QD for 40 days (reference value: 618+/-52 mg/dL); format: functional
Rattus norvegicus [10] = test: Antidiabetic activity in ZDF rat assessed as body weight gain at 3 mg/kg, po QD for 40 days measured on day 6 (reference value: 133+/-9 g); format: functional, organism-based; design: dose 3 mg/kg
Rattus norvegicus [11] = test: Antidiabetic activity in ZDF rat assessed as body weight gain at 3 mg/kg, po QD for 40 days (reference value: 133+/-9 g); format: functional; how it was run: as §1
Rattus norvegicus [12] = test: Antidiabetic activity in ZDF rat assessed as adiponectin level at 3 mg/kg, po QD for 40 days (reference value: 11.9+/-1.5 ug/ml); format: functional

`CCCc1nc2c(C)cc(-c3nc4ccccc4n3C)cc2n1Cc1ccc(-c2ccccc2C(=O)O)cc1` was tested, and the Activity (Rattus norvegicus [1]) was “Active”, the Activity (Rattus norvegicus [2]) was 510 mg/dL and the Activity (Rattus norvegicus [3]) was 157 g. For the same compound, the pEC50 [4] was 5.82, the Activity (Rattus norvegicus [5]) was 13.2 µg/mL and the Activity (Rattus norvegicus [6]) was 935 mg/dL.

For `CCc1nc2c(C)cc(C)nc2n1C1CCc2cc(-c3ccccc3-c3nn[nH]n3)ccc21` (racemic), the pEC50 [4] was 6.24 and the pIC50 [7] was 7.02.

Compound `CCc1nc2c(C)cc(C)nc2n1Cc1ccc(-c2ccccc2-c2nnn[nH]2)cc1` [L-158809] has a pEC50 [4] of under 4.70.

In the case of `CCCCc1nc2c(C)cc(C)nc2n1C1CCc2cc(-c3ccccc3-c3nn[nH]n3)ccc21` (racemic), the pEC50 [4] was 5.66 and the pIC50 [7] was 6.62.

In the case of `CCc1c(C)nc2c(nc(CC)n2[C@H]2CCc3cc(-c4ccccc4-c4nnn[nH]4)ccc32)c1C`, the pEC50 [4] was 5.87 and the pIC50 [7] was 7.80.

`CCc1nc2c(C)cc(Cc3ccccc3)nc2n1[C@H]1CCc2cc(-c3ccccc3-c3nnn[nH]3)ccc21` was tested, and the pIC50 [7] was 8.28.

In the case of `CCc1cc(C)c2nc(C(C)C)n([C@H]3CCc4cc(-c5ccccc5-c5nnn[nH]5)ccc43)c2n1`, the pEC50 [4] was 6.58 and the pIC50 [7] was 7.77.

For `CCc1cc(C)c2nc(CC)n([C@H]3CCc4cc(-c5ccccc5-c5nnn[nH]5)ccc43)c2n1`, the pEC50 [4] was 6.31 and the pIC50 [7] was 8.17.

`CCc1ccc(CCOc2ccc(CC3SC(=O)NC3=O)cc2)nc1` (stereo unspecified) [PIOGLITAZONE] was tested, and the Activity (Rattus norvegicus [8]) was 118 mg/dL, the Activity (Rattus norvegicus [9]) was 316 mg/dL and the Activity (Rattus norvegicus [10]) was “Active”. The Activity (Rattus norvegicus [11]) was 269 g and the Activity (Rattus norvegicus [12]) was 30.5 µg/mL.

`CCc1nc2c(CC(C)C)cc(C)nc2n1[C@H]1CCc2cc(-c3ccccc3-c3nnn[nH]3)ccc21` showed a pEC50 [4] of 6.78 and a pIC50 [7] of 6.13.

For `Cc1cc(C)c2nc(C3CC3)n([C@H]3CCc4cc(-c5ccccc5-c5nnn[nH]5)ccc43)c2n1`, the pEC50 [4] was 6.12 and the pIC50 [7] was 8.09.

`Cc1cc(C)c2nc(C(C)C)n([C@H]3CCc4cc(-c5ccccc5-c5nnn[nH]5)ccc43)c2n1` was tested, and the pEC50 [4] was 6.53 and the pIC50 [7] was 7.99.

For `CCc1nc2c(C)c(C)c(C)nc2n1[C@H]1CCc2cc(-c3ccccc3-c3nnn[nH]3)ccc21`, the pEC50 [4] was 5.74 and the pIC50 [7] was 6.69.

Compound `CCc1nc2c(C)cc(CC(C)C)nc2n1[C@H]1CCc2cc(-c3ccccc3C(=O)O)ccc21` has a pEC50 [4] of 6.76 and a pIC50 [7] of 7.98.

In the case of `CCc1nc2c(C)cc(C)nc2n1[C@H]1CCc2cc(-c3ccccc3-c3nnn[nH]3)ccc21`, the pEC50 [4] was 6.23 and the pIC50 [7] was 8.12.

`CCc1nc2c(C)cc(C)nc2n1[C@@H]1CCc2cc(-c3ccccc3-c3nnn[nH]3)ccc21` was tested, and the pEC50 [4] was 5.58 and the pIC50 [7] was 6.18.

`Cc1cc(CC(C)C)nc2c1nc(C(C)C)n2[C@H]1CCc2cc(-c3ccccc3-c3nnn[nH]3)ccc21` gave a pEC50 [4] of 7.05 and a pIC50 [7] of 8.46.

For `CCCc1nc2c(C)cc(C)nc2n1[C@H]1CCc2cc(-c3ccccc3-c3nnn[nH]3)ccc21`, the pEC50 [4] was 5.88 and the pIC50 [7] was 7.88.
